Experimental findings from ChEMBL document CHEMBL1148008, “Antimicrobial and cytotoxic activity of agelasine and agelasimine analogs” (Bioorg Med Chem, 2007) are described below.

One may read the inhibition as the share of the control response that was lost under treatment. Read a low inhibition as a weak effect. As a reminder, the MIC is the lowest concentration that inhibits growth of the organism. The IC50 is the point on the concentration scale where inhibition reaches its midpoint. A high value points to a need for much substance.

Values after ≈ are worked out from the molar mass of the structure shown.

For experiment [1], the system named is Mycobacterium tuberculosis. Briefly: Antimicrobial activity against Mycobacterium tuberculosis at 6.25 ug/mL after 20 hrs by broth microdilution method. The class given is functional.
The next experiment relates to Escherichia coli. The experiment is described as follows: Antibacterial activity against Escherichia coli ATCC 25922 after 20 hrs by broth microdilution method. The class given is functional. The conditions noted are these: ATCC 25922, 20 h. The method in brief: (§1)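 Strains grown 24 h at 35 °C on tryptone-soya agar. Colonies suspended in saline to 0.5 McFarland, then diluted 1:10 in Mueller-Hinton broth (~10⁷ CFU/mL). Inoculum added to twofold dilutions in broth (final 0.125–32 µg/mL) in triplicate. Incubated aerobically at 35 °C for 20 h. MIC is the lowest concentration giving complete growth inhibition. Repeated at least once; gentamycin/streptomycin served as QC.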
(In general: Broth dilution looks for growth in wells or tubes with falling amounts of substance.)

A further experiment has as its system ACHN. Briefly: Cytotoxicity against ACHN cells. The class given is functional, cell-based. The conditions noted are these: Homo sapiens. The gist of the method: (§2)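 Fluorometric microculture cytotoxicity assay (FMCA) read-out; IC50 values reported.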
The subject of the next experiment is U-937/GTB. The experiment is described as follows: Cytotoxicity against U937 GTB cells. The class given is functional, cell-based. The conditions noted are these: Homo sapiens. The gist of the method: as §2
A further experiment relates to Staphylococcus aureus. The experiment is described as follows: Antibacterial activity against Staphylococcus aureus ATCC 25923 after 20 hrs by broth microdilution method. The class given is functional. The gist of the method:
as §1

Experiment [2] is described as follows: Cytotoxicity against RPMI 8226/s cells. The class given is functional, cell-based. The conditions noted are these: Homo sapiens, RPMI8226/S. The gist of the method: as §2
Experiment [3] is described as follows: Cytotoxicity against CEM/s cells. The class given is functional, cell-based. Conditions: Homo sapiens. The method in brief:
as §2

In experiment [4] the test system is Mycobacterium tuberculosis. Briefly: Antimicrobial activity against Mycobacterium tuberculosis after 20 hrs by broth microdilution method. The class given is functional.

Consider `Cn1cnc(=N)c2c1ncn2Cc1ccccc1`, for which, in experiment [1], at 6.25 µg/mL the inhibition was 0%.
On to `CC(C)=CCC/C(C)=C/CC/C(C)=C/CC/C(C)=C/C[n+]1cn(CCC#N)c2nc[nH]/c(=N\OCc3ccccc3)c21`, for which the MIC in the experiment on Escherichia coli is above 32 µg/mL; in the experiment with Staphylococcus aureus (ATCC 25923, 20 h), above 32 µg/mL. Further, the concentration for half-maximal inhibition (IC50) in the experiment on ACHN is 38.9 µM; in the experiment with U-937/GTB, 24.2 µM; in experiment [2], 9.46 µM; in experiment [3] it was 19.1 µM. In addition, the inhibition at 6.25 µg/mL in experiment [1] turned out to be 86%.
With `CO/N=c1\[nH]cnc2c1[n+](C/C=C(\C)CCC=C(C)C)cn2C`, the minimum inhibitory concentration (MIC) was above 32 µg/mL in the experiment with Escherichia coli and above 32 µg/mL in the experiment with Staphylococcus aureus (ATCC 25923, 20 h). Also, the IC50 with ACHN was above 80 µM; with U-937/GTB, 17.5 µM; in experiment [2] it was 18.4 µM; in experiment [3], 27.4 µM.
On to `CC(C)=CCC/C(C)=C/CC/C(C)=C/CC/C(C)=C/C[n+]1cnc2c(ncn2C)c1N.[Br-]`, for which the MIC against Escherichia coli is above 32 µg/mL; against Staphylococcus aureus (ATCC 25923, 20 h) it was 8 µg/mL. Also, the IC50 in the experiment on ACHN was above 80 µM; in the experiment with U-937/GTB it was 39.4 µM; in experiment [2] it was 18.6 µM; in experiment [3], 20.8 µM. The inhibition at 6.25 µg/mL in experiment [1] stood at 72%.
For the compound `C/C(=C\C[n+]1cn(C)c2nc[nH]/c(=N\OCc3ccccc3)c21)CCCC(C)CCCC(C)CCCC(C)C` (stereo not drawn), the MIC was above 32 µg/mL with Escherichia coli and above 32 µg/mL in the experiment with Staphylococcus aureus (ATCC 25923, 20 h). In addition, the IC50 in the experiment on ACHN stood at 20.5 µM; in the experiment with U-937/GTB it was 10.8 µM; in experiment [2], 7.07 µM; in experiment [3] it was 6.3 µM. In addition, the inhibition at 6.25 µg/mL in experiment [1] is 72%.
`CO[C@H]1/C=C/O[C@@]2(C)Oc3c(C)c(O)c4c(O)c(c(/C=N/N5CCN(C)CC5)c(O)c4c3C2=O)NC(=O)/C(C)=C\C=C\[C@H](C)[C@H](O)[C@@H](C)[C@@H](O)[C@@H](C)[C@H](OC(C)=O)[C@@H]1C` [RIFAMPIN] displayed a minimal inhibitory concentration (MIC) in experiment [4] of 0.25 µg/mL (≈ 0.304 µM).
Take `CC(C)=CCC/C(C)=C/CC/C(C)=C/CC/C(C)=C/Cn1cnc2c1C(=N)NCN2C`: the MIC came out at 16 µg/mL (≈ 37.8 µM) against Escherichia coli and 8 µg/mL (≈ 18.9 µM) against Staphylococcus aureus (ATCC 25923, 20 h). The half-maximal inhibitory concentration (IC50) with ACHN is above 80 µM; with U-937/GTB, above 80 µM; in experiment [2], 18.2 µM; in experiment [3], 21.7 µM. The compound further had an inhibition at 6.25 µg/mL in experiment [1] of 99%.
Turning to `Cn1c[n+](Cc2ccccc2)c2ccccc21`, in experiment [1], the inhibition at 6.25 µg/mL was 19%.
Turning to `CO/N=c1\[nH]cnc2c1[n+](Cc1ccccc1)cn2C`, the minimal inhibitory concentration (MIC) against Escherichia coli is above 32 µg/mL; against Staphylococcus aureus (ATCC 25923, 20 h), above 32 µg/mL. Also, the IC50 (with ACHN; with U-937/GTB; in experiment [2]; in experiment [3]) was above 80 µM in each case. Moreover, 6.25 µg/mL produced 4% inhibition in experiment [1].
As to `CO/N=c1\[nH]cnc2c1[n+](C/C=C(\C)CCCC(C)CCCC(C)CCCC(C)C)cn2C` (stereo not drawn), the MIC with Escherichia coli was above 32 µg/mL; in the experiment on Staphylococcus aureus (ATCC 25923, 20 h), above 32 µg/mL. In addition, the IC50 is 16.9 µM in the experiment on ACHN, 5.4 µM in the experiment with U-937/GTB, 3.75 µM in experiment [2] and 7.92 µM in experiment [3]. In experiment [1], this compound came in with an inhibition at 6.25 µg/mL of 56%.
Consider `Cn1cnc2c(N)[n+](Cc3ccccc3)cnc21.[Br-]`, for which the minimal inhibitory concentration (MIC) was above 32 µg/mL with Escherichia coli and above 32 µg/mL in the experiment with Staphylococcus aureus (ATCC 25923, 20 h). In experiment [1], this compound returned an inhibition at 6.25 µg/mL of 0%.
Consider `CC(C)=CCC/C(C)=C\CC/C(C)=C/C[n+]1cn(C)c2ncnc(N)c21.[Cl-]`, for which the MIC in the experiment on Escherichia coli is above 32 µg/mL; against Staphylococcus aureus (ATCC 25923, 20 h), 32 µg/mL. Further, the inhibition at 6.25 µg/mL in experiment [1] stood at 8%.
In experiment [1], `Cn1c[n+](Cc2ccccc2)c2/c(=N/OCc3ccccc3)[nH]cnc21` had an inhibition at 6.25 µg/mL of 0%.
On to `CO/N=c1\[nH]cnc2ncn(C/C=C(\C)CC/C=C(\C)CC/C=C(\C)CCC=C(C)C)c12`, for which the minimum inhibitory concentration (MIC) is above 32 µg/mL against Escherichia coli and above 32 µg/mL against Staphylococcus aureus (ATCC 25923, 20 h). Further, the IC50 in the experiment with ACHN came to 18.1 µM; with U-937/GTB it was 3.31 µM; in experiment [2] it was 3 µM; in experiment [3], 5.69 µM. Further, 6.25 µg/mL produced 74% inhibition in experiment [1].
The compound `Cn1cc[n+](Cc2ccccc2)c1` yielded an inhibition at 6.25 µg/mL in experiment [1] of 19%.
Regarding `CC(C)=CCC/C(C)=C/CC/C(C)=C/CC/C(C)=C/Cn1cnc2ncnc(Cl)c21`, the minimal inhibitory concentration (MIC) with Escherichia coli is above 32 µg/mL; against Staphylococcus aureus (ATCC 25923, 20 h), above 32 µg/mL. The half-maximal inhibitory concentration (IC50) in the experiment with ACHN was 6.75 µM; in the experiment on U-937/GTB it was 5.07 µM; in experiment [2], 5.2 µM; in experiment [3] it was 6.79 µM. Also, the inhibition at 6.25 µg/mL in experiment [1] came to 33%.
Regarding `COc1cccc2c1C(=O)c1c(O)c3c(c(O)c1C2=O)C[C@@](O)(C(=O)CO)C[C@@H]3O[C@H]1C[C@H](N)[C@H](O)[C@H](C)O1` [DOXORUBICIN], the IC50 in the experiment with ACHN was found to be 14.2 µM; in the experiment with U-937/GTB, 0.11 µM; in experiment [2], 0.13 µM; in experiment [3] it was 0.18 µM.
For `CC(C)=CCC/C(C)=C/CC/C(C)=C/CC/C(C)=C/C[n+]1cn(C(c2ccccc2)c2ccccc2)c2nc[nH]/c(=N\OCc3ccccc3)c21`, the MIC in the experiment with Escherichia coli was above 32 µg/mL; in the experiment with Staphylococcus aureus (ATCC 25923, 20 h), 8 µg/mL. Also, the IC50 came out at 17.2 µM with ACHN, 4.24 µM with U-937/GTB, 59 µM in experiment [2] and 9.11 µM in experiment [3]. In addition, in experiment [1], at 6.25 µg/mL the inhibition was 78%.
Regarding `CC(=O)O[C@H]1C(=O)[C@@]2(C)[C@H]([C@H](OC(=O)c3ccccc3)[C@]3(O)C[C@H](OC(=O)[C@H](O)[C@@H](NC(=O)c4ccccc4)c4ccccc4)C(C)=C1C3(C)C)[C@]1(OC(C)=O)CO[C@@H]1C[C@@H]2O` [PACLITAXEL], the IC50 with ACHN came to 31.5 µM; with U-937/GTB, 0.0059 µM; in experiment [2], 0.007 µM; in experiment [3] it was 0.007 µM.
In the experiment with Staphylococcus aureus, GENTAMICIN returned an MIC of 0.1 µg/mL.
With `C=CC[n+]1cn(C)c2nc[nH]/c(=N\OC)c21`, the MIC is above 32 µg/mL against Escherichia coli and above 32 µg/mL in the experiment with Staphylococcus aureus (ATCC 25923, 20 h). Also, the IC50 (in the experiment on ACHN; in the experiment on U-937/GTB; in experiment [2]; in experiment [3]) was above 80 µM in each case.
For the compound `CC(C)=CCC/C(C)=C/CC/C(C)=C/CC/C(C)=C/Cn1cnc2nc[nH]/c(=N\OCc3ccccc3)c21`, the minimum inhibitory concentration (MIC) was above 32 µg/mL in the experiment with Escherichia coli and above 32 µg/mL in the experiment with Staphylococcus aureus (ATCC 25923, 20 h). Further, the half-inhibitory concentration (IC50) with ACHN was found to be 27.4 µM; in the experiment on U-937/GTB, 11.2 µM; in experiment [2], 10.9 µM; in experiment [3], 20.4 µM. The same compound yielded an inhibition at 6.25 µg/mL in experiment [1] of 40%.
With `CO/N=c1\[nH]cnc2c1[n+](C/C=C(\C)CC/C=C(\C)CC/C=C(\C)CCC=C(C)C)cn2C(C)C`, the minimal inhibitory concentration (MIC) in experiment [4] turned out to be 1.56 µg/mL. For the same compound, the IC50 was found to be 2.45 µM in the experiment on ACHN, 1.1 µM with U-937/GTB, 0.886 µM in experiment [2] and 2.05 µM in experiment [3]. For the same compound, the inhibition at 6.25 µg/mL in experiment [1] worked out at 100%.
Take `CC(C)=CCC/C(C)=C/CC/C(C)=C/C[n+]1cn(C)c2ncnc(N)c21.[Cl-]`: the MIC is above 32 µg/mL in the experiment on Escherichia coli and above 32 µg/mL against Staphylococcus aureus (ATCC 25923, 20 h). The IC50 (in the experiment on ACHN; in the experiment on U-937/GTB; in experiment [2]; in experiment [3]) was above 80 µM throughout. In experiment [1], this compound showed an inhibition at 6.25 µg/mL of 13%.
In experiment [1], `Cn1c[n+](Cc2ccccc2)c2/c(=N/OC(C)(C)C)[nH]cnc21` displayed an inhibition at 6.25 µg/mL of 53%.
For `CO/N=c1\[nH]cnc2c1[n+](C/C=C(\C)CC/C=C(\C)CCC1CCCCC1)cn2C`, the MIC against Escherichia coli was 16 µg/mL; against Staphylococcus aureus (ATCC 25923, 20 h), 6 µg/mL.
